Results on seven compounds are retold here after ChEMBL document CHEMBL4422698, “Wortmannin and Wortmannine Analogues from an Undescribed Niesslia sp” (2019).

Values after ≈ are worked out from the molar mass of the structure shown. Active and inactive are the calls of the source. The rule behind the calls is not given here.

In test [1] the test system is Candida albicans. Briefly: Antifungal activity against Candida albicans ATCC 10231 assessed as zone of inhibition at 50 ug/disk by disk diffusion method. The format is functional. The note with it: for zone of inhibition at 50 µg/disc: read-out: IZ. The method in brief: (§1)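 Agar disk diffusion zone-of-inhibition assay on C. albicans ATCC 10231, C. neoformans H99 and S. aureus ATCC 43330, run per NCCLS recommendations. Compound applied at 50 μg/disk, amphotericin B control at 25 μg/disk. Inhibition zone diameter recorded in mm.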

The test system of test [2] is Cryptococcus neoformans. Briefly: Antifungal activity against Cryptococcus neoformans H99 assessed as zone of inhibition at 50 ug/disk by disk diffusion method. It is filed as functional. The note with it: for inhibition zone (IZ): var grubii H99; for zone of inhibition at 50 µg/disc: var grubii H99, read-out: IZ. Summed up:
as §1
In general terms: Agar diffusion results depend on both activity and mobility in agar.

In test [3] the test system is Staphylococcus aureus. Briefly: Antibacterial activity against Staphylococcus aureus ATCC 43330 assessed as zone of inhibition at 50 ug/disk by disk diffusion method. It is filed as functional, organism-based. Summed up: as §1
Test [4] deals with Candida albicans. The test can be described thus: Antifungal activity against Candida albicans ATCC 10231 assessed as zone of inhibition at 25 ug/disk by disk diffusion method. The note with it: read-out: IZ. The format is functional.
The subject of test [5] is Cryptococcus neoformans. Briefly: Antifungal activity against Cryptococcus neoformans H99 assessed as zone of inhibition at 25 ug/disk by disk diffusion method. The format is functional. The note with it: var grubii H99, read-out: IZ. The method in brief:
as §1

Test [6] relates to Candida albicans. The test can be described thus: Antifungal activity against Candida albicans ATCC 10231 measured after 48 hrs by broth microdilution method. The format is functional. The note with it: ATCC 10231, 48 h. The method in brief:
(§2)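 NCCLS serial broth microdilution in RPMI-1640 with 0.165 M MOPS, pH 7.0. Compounds dissolved in DMSO and serially diluted in the medium. MIC-50 taken spectrophotometrically as the lowest concentration giving 50% growth inhibition versus the untreated control. Read at 48 h for C. albicans and A. fumigatus, 72 h for C. neoformans.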
For orientation: Dilution methods test growth across graded concentrations, often in twofold steps.

Test [7] relates to Schizosaccharomyces pombe. Briefly: Ratio of MIC50 for Schizosaccharomyces pombe isolate MJ1682 harboring efflux mutant to MIC50 for Schizosaccharomyces pombe SAK1. The format is functional. The method in brief:
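S. pombe efflux mutant MJ1682 (caf5::bsdR pap1-del pmd1-del mfs1-del bfr1-del) and wild-type SAK1 grown in YES medium for 72 h with serially diluted compound. Viability read on a plate reader with Alamar Blue, itraconazole as positive control. Ratio of the MIC50 of the mutant to that of the wild type.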

Test [8] concerns Aspergillus fumigatus. Briefly: Antifungal activity against Aspergillus fumigatus measured after 48 hrs by broth microdilution method. It is filed as functional. Summed up: as §2
The subject of test [9] is Candida albicans. Briefly: Antifungal activity against Candida albicans ATCC 10231 at 25 uM measured after 24 hrs.
In test [10] the test system is Cryptococcus neoformans. Briefly: Antifungal activity against Cryptococcus neoformans H99 measured after 72 hrs by broth microdilution method. The format is functional. The note with it: var grubii H99 . Summed up:
as §2

In the case of `CCC(C)C(=O)O[C@@H]1C[C@]2(C)C(=O)CC[C@H]2C2=C1[C@@]1(C)[C@@H](COC)OC(=O)[C@@H]3[C@@H](O)NC(=O)[C@@]31C2=O` (stereo not given in full), the “inhibition zone (IZ)” value in test [1], in [2] and in test [3] was “inactive” each time.

On to `COC[C@H]1OC(=O)[C@@H]2[C@H](O)NC(=O)[C@@]23C(=O)C2=C([C@H](OC(=O)C(C)C)C[C@]4(C)C(=O)CC[C@@H]24)[C@@]13C`, for which the “inhibition zone (IZ)” value in test [1], in [2] and in [3] was “inactive” each time.

In the case of `COC[C@H]1OC(=O)[C@@H]2[C@@H](O)NC(=O)[C@@]23C(=O)C2=C([C@H](OC(=O)C(C)C)C[C@]4(C)C(=O)CC[C@@H]24)[C@@]13C`, the “inhibition zone (IZ)” value in test [1], in [2] and in test [3] was “inactive” in each case.

Turning to `C[C@@H]1[C@H](O)[C@@H](C)/C=C/C=C/C=C/C=C/C=C/C=C/C=C/[C@H](O[C@@H]2O[C@H](C)[C@@H](O)[C@H](N)[C@@H]2O)C[C@@H]2O[C@](O)(C[C@@H](O)C[C@@H](O)[C@H](O)CC[C@@H](O)C[C@@H](O)CC(=O)O[C@H]1C)C[C@H](O)[C@H]2C(=O)O` [AMPHOTERICIN B], the figures for the zone of inhibition at 25 µg/disc in test [4] and in [5] were 10 mm and 13 mm, respectively.

As for `CCC(C)C(=O)O[C@@H]1C[C@]2(C)C(=O)CC[C@H]2C2=C1[C@@]1(C)[C@@H](COC)OC(=O)[C@@H]3[C@H](O)NC(=O)[C@@]31C2=O` (stereo not given in full), the “inhibition zone (IZ)” value in test [1], in test [2] and in test [3] was “inactive” in each case.

By MIC50 is commonly meant an inhibitory concentration at the 50% level, which refers to growth in some studies and to a panel of isolates in others. Low values mean greater potency, high ones weaker potency. On to `CCC(C)C(=O)O[C@@H]1C[C@]2(C)C(=O)CC[C@H]2C2=C1[C@]1(C)c3c(coc3C2=O)C(=O)O[C@@H]1COC` (stereo not given in full), for which the MIC50 in [6] is 200 µM (≈ 94.1 µg/mL); in test [8], 200 µM (≈ 94.1 µg/mL); in test [10], 100 µM (≈ 47.1 µg/mL). In addition, the zone of inhibition at 50 µg/disc in [1] turned out to be 25 mm; in test [2] it was 16 mm. The Ratio in test [7] was determined as 0.1. The result in test [9] was Active. Besides, in test [3], the “inhibition zone (IZ)” value is “inactive”.

Take `COC[C@H]1OC(=O)c2coc3c2[C@@]1(C)C1=C(C3=O)[C@@H]2CCC(=O)[C@@]2(C)C[C@H]1OC(=O)C(C)C`: the zone of inhibition at 50 µg/disc in [1] came to 25 mm; in test [2], 13 mm. Besides, in [3], the “inhibition zone (IZ)” value is “inactive”.
